Measured values taken from ChEMBL document CHEMBL1132142, “Extension of the polyanionic cosalane pharmacophore as a strategy for increasing anti-HIV potency” (J Med Chem, 1999).

Assays:
[1] = tested on: CEM-SS; test: The compound was evaluated for cytotoxicity in CEM-SS cells; type: functional, Homo sapiens
Procedure, shortened: (§1)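 Uninfected cells (CEM-SS or MT-4, per line) were incubated with the drug in a microtiter XTT assay. Viability was expressed as percent of the uninfected drug-free control. CC50 is the concentration causing 50% cell death. Triplicates were run per plate on two sister plates, and the two plate values were averaged.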

[2] = tested on: MT4; test: The compound was evaluated for inhibition of cytopathic effect of HIV-1 IIIB in MT-4 cells; type: functional, cell-based, Homo sapiens
[3] = tested on: MT4; test: The compound was evaluated for cytotoxicity in MT-4 cells; type: functional, Homo sapiens; procedure, shortened: as §1
[4] = tested on: CEM-SS; test: The compound was evaluated for uM; type: functional, cell-based, Homo sapiens
[5] = tested on: MT4; test: The compound was evaluated for inhibition of cytopathic effect of HIV-2ROD in MT-4 cells; type: functional, cell-based, Homo sapiens
[6] = tested on: CEM-SS; test: The compound was evaluated for inhibition of cytopathic effect of HIV-1 RF in CEM-SS cells; type: functional, cell-based, Homo sapiens
Procedure, shortened: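 XTT-based microtiter cytoprotection assay measuring protection from HIV-1-induced cytopathic effect, read as percent of the uninfected drug-free control. EC50 is the concentration giving 50% protection in infected cultures. Results were confirmed by cell-free supernatant reverse transcriptase and p24 levels. Each plate was run in triplicate, and the EC50 values from two sister plates were averaged.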

| SMILES | Cytotoxicity [1] [µM] | EC50 ([2]; mt4) [µM] | Cytotoxicity [3] [µM] | EC50 [4] | EC50 ([5]; mt4) [µM] | EC50 ([6]; cem-ss) [µM] | EC50 ([6]; Homo sapiens, CEM-SS) [µM] | EC50 ([2]; Homo sapiens, MT4) [µM] | EC50 ([5]; Homo sapiens, MT4) [µM] |
| --- | --- | --- | --- | --- | --- | --- | --- | --- | --- |
| CC(C)CCCC(C)[C@H]1CC[C@H]2[C@@H]3CCC4C[C@@H](CCC=C(c5cc(Cl)c(OCc6cccc([N+](=O)[O-])c6)c(C(=O)O)c5)c5cc(Cl)c(OCc6cccc([N+](=O)[O-])c6)c(C(=O)O)c5)CC[C@]4(C)[C@H]3CC[C@]12C (stereo partly specified) | 16 | > 125 | 97 | Not Active | > 125 |  |  |  |  |
| CC(C)CCCC(C)[C@H]1CC[C@H]2[C@@H]3CCC4C[C@@H](CCC=C(c5cc(Cl)c(OCc6ccccc6C(=O)[O-])c(C(=O)[O-])c5)c5cc(Cl)c(OCc6ccccc6C(=O)[O-])c(C(=O)[O-])c5)CC[C@]4(C)[C@H]3CC[C@]12C.[Na+].[Na+].[Na+].[Na+] (stereo partly specified) | >316 | 22.1 | 52 |  | > 52 | 17.9 |  |  |  |
| CC(C)CCCC(C)[C@H]1CC[C@H]2[C@@H]3CCC4C[C@@H](CCC=C(c5cc(Cl)c(OCc6cccc([N+](=O)[O-])c6)c(C(=O)[O-])c5)c5cc(Cl)c(OCc6cccc([N+](=O)[O-])c6)c(C(=O)[O-])c5)CC[C@]4(C)[C@H]3CC[C@]12C.[Na+].[Na+] (stereo partly specified) | >316 | 48 | >125 |  | 29 |  | 21.5 |  |  |
| CC(C)CCCC(C)[C@H]1CC[C@H]2[C@@H]3CCC4C[C@@H](CCC=C(c5cc(Cl)c(OCc6ccccc6[N+](=O)[O-])c(C(=O)O)c5)c5cc(Cl)c(OCc6ccccc6[N+](=O)[O-])c(C(=O)O)c5)CC[C@]4(C)[C@H]3CC[C@]12C (stereo partly specified) | 66 |  | 108 | Not Active |  |  |  |  |  |
| CC(C)CCCC(C)[C@H]1CC[C@H]2[C@@H]3CCC4C[C@@H](CCC=C(c5cc(Cl)c(OCc6cccc(C(=O)O)c6)c(C(=O)O)c5)c5cc(Cl)c(OCc6cccc(C(=O)O)c6)c(C(=O)O)c5)CC[C@]4(C)[C@H]3CC[C@]12C (stereo partly specified) | >316 |  | 29 |  |  |  | 5.7 | 2.2 | > 29 |
| CC(C)CCCC(C)[C@H]1CC[C@H]2[C@@H]3CCC4C[C@@H](CCC=C(c5cc(Cl)c(O)c(C(=O)O)c5)c5cc(Cl)c(O)c(C(=O)O)c5)CC[C@]4(C)[C@H]3CC[C@]12C (stereo partly specified) | >200 |  | >125 |  |  |  |  | 3 | 4 |
| CC(C)CCCC(C)[C@H]1CC[C@H]2[C@@H]3CCC4C[C@@H](CCC=C(c5cc(Cl)c(OCc6ccccc6C(=O)O)c(C(=O)O)c5)c5cc(Cl)c(OCc6ccccc6C(=O)O)c(C(=O)O)c5)CC[C@]4(C)[C@H]3CC[C@]12C (stereo partly specified) | >316 |  | 37 |  |  |  |  | > 37 | > 37 |
| CC(C)CCCC(C)[C@H]1CC[C@H]2[C@@H]3CCC4C[C@@H](CCC=C(c5cc(Cl)c(OCc6ccc([N+](=O)[O-])cc6)c(C(=O)O)c5)c5cc(Cl)c(OCc6ccc([N+](=O)[O-])cc6)c(C(=O)O)c5)CC[C@]4(C)[C@H]3CC[C@]12C (stereo partly specified) | >316 |  | 83 | Not Active | > 83 |  |  | > 83 |  |
| CC(C)CCCC(C)[C@H]1CC[C@H]2[C@@H]3CCC4C[C@@H](CCC=C(c5cc(Cl)c(OCc6ccccc6[N+](=O)[O-])c(C(=O)[O-])c5)c5cc(Cl)c(OCc6ccccc6[N+](=O)[O-])c(C(=O)[O-])c5)CC[C@]4(C)[C@H]3CC[C@]12C.[Na+].[Na+] (stereo partly specified) | >316 |  | 99 |  |  |  | 12.2 | > 125 | > 125 |
| CC(C)CCCC(C)[C@H]1CC[C@H]2[C@@H]3CCC4C[C@@H](CCC=C(c5cc(Cl)c(OCc6ccc([N+](=O)[O-])cc6)c(C(=O)[O-])c5)c5cc(Cl)c(OCc6ccc([N+](=O)[O-])cc6)c(C(=O)[O-])c5)CC[C@]4(C)[C@H]3CC[C@]12C.[Na+].[Na+] (stereo partly specified) | >316 | 80 | >125 |  | 33 |  | 78.2 |  |  |
| CC(C)CCCC(C)[C@H]1CC[C@H]2[C@@H]3CCC4C[C@@H](CCC=C(c5cc(Cl)c(OCc6cccc(C(=O)[O-])c6)c(C(=O)[O-])c5)c5cc(Cl)c(OCc6cccc(C(=O)[O-])c6)c(C(=O)[O-])c5)CC[C@]4(C)[C@H]3CC[C@]12C.[Na+].[Na+].[Na+].[Na+] (stereo partly specified) | >316 | 2.4 | 35 |  | > 35 | 7.6 |  |  |  |
